We go through 11 compounds from article PMC5617735 (Journal of the American Chemical Society, 2017).

In brackets after ≈: the same amount, converted by molar mass. Non-standard residues stand in square brackets, D forms with d. Residues, ends and D or L forms follow the SMILES beside them. ξ: configuration not given here. *: point of attachment. ξI = CCC(C)C(N)C(=O)O; Butyryl = CCCC(=O)* Bounds are passed on as bounds.

One assay addresses cathepsin B (Homo sapiens, UniProt P07858). In words: Cathepsin B inhibition assay. The conditions noted are these: read-out: Half-maximal inhibitory concentration (IC50), Cathepsin B Inhibition. The class given is biochemical.
Assay [1] relates to sur cluster (surA and surC transcripts). In words: RT-qPCR of sur cluster expression. Type of assay: cell-based, Streptomyces albus J1074. Particulars: for induction of surA and surC: wt S. albus, vs DMSO control; for induction of surA and surC / elicitor concentration yielding optimal upregulation of sur: RT-qPCR; for upregulation of surC: at optimal elicitor concentration (~23 μM etoposide, ~30 μM ivermectin), vs DMSO; for elicitor concentration yielding optimal upregulation of sur: dose-response. Summed up:
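Wild-type S. albus J1074 cultures were exposed to the test compound, with DMSO as the negative control. surA and surC mRNA were measured by RT-qPCR and expressed as fold-change versus the DMSO control. For the dose-response, concentrations were multiples of a base level: 1x equals 5.7 μM or 7.6 μM final, depending on the elicitor.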
A general note: Quantitative PCR measures a nucleic acid by following its amplification.

Assay [2] deals with Staphylococcus aureus Newman. The assay is described as follows: Antibacterial assay. The class given is cell-based. The conditions noted are these: read-out: IC50, Staphylococcus aureus Newman.
The next assay relates to Bacillus subtilis 168. In words: Antibacterial assay. Type of assay: cell-based. The conditions noted are these: read-out: IC50, Bacillus subtilis 168.
Assay [3] concerns Enterococcus faecalis OG1RF. In words: Antibacterial assay. The class given is cell-based. Particulars: read-out: IC50, Enterococcus faecalis OG1RF.
In the next assay the test system is Saccharomyces cerevisiae. In words: Antifungal assay. The class given is cell-based. Particulars: read-out: IC50, Saccharomyces cerevisiae.
Another assay concerns Saccharomyces pombe. The assay is described as follows: Antifungal assay. The conditions noted are these: read-out: IC50, Saccharomyces pombe. The class given is cell-based.
The next assay relates to E. coli K12. In words: Antibacterial assay. Type of assay: cell-based. The conditions noted are these: read-out: IC50, E. coli K12.
Assay [4] has as its system Pseudomonas aeruginosa PAO1. In words: Antibacterial assay. Particulars: read-out: IC50, Pseudomonas aeruginosa PAO1. The class given is cell-based.
The next assay concerns strains tested. In words: Antibacterial and antifungal assays. Type of assay: cell-based.
The test system of another assay is S. albus. The assay is described as follows: Growth inhibition of S. albus by elicitors. Type of assay: cell-based, Streptomyces albus J1074.
For the next assay, the system named is surR. In words: RT-qPCR of surR expression upon elicitor exposure. The class given is cell-based, Streptomyces albus J1074. Particulars: wt S. albus, vs DMSO control.
Assay [5] has as its system ΔsurR S. albus secondary metabolite production. The assay is described as follows: HPLC-Qtof-MS of sur metabolite production in ΔsurR strain treated with elicitor. The conditions noted are these: for increase in the production of surugamide I: HPLC-Qtof-MS; for upregulation of acyl-surugamide A / upregulation of albucyclone A: estimate based on lower limit of detection. Type of assay: cell-based, Streptomyces albus J1074.

The subject of another assay is recA and lexA. In words: RT-qPCR of SOS response genes recA and lexA. The class given is cell-based, Streptomyces albus J1074. Particulars: S. albus.

For the compound surugamide I [compound 13], the IC50 at cathepsin B turned out to be 9 µM.

With `CC(C)[C@@]1(NC(=O)[C@@H]2C[C@@H]3c4cccc5[nH]cc(c45)C[C@H]3N(C)C2)O[C@@]2(O)[C@@H]3CCCN3C(=O)[C@H](Cc3ccccc3)N2C1=O` [dihydroergocristine], the “induction of surA and surC” value in assay [1] came to 3 fold.

Take albuquinone A [compound 22]: the IC50 (in assay [2]; in the assay on Bacillus subtilis 168; in [3]; in the assay with Saccharomyces cerevisiae; with Saccharomyces pombe; in the assay with E. coli K12) was over 100 µM in each case. Also, the IC50 in assay [4] was over 100 µM. For the same compound, in the assay with strains tested, the “antibiotic activity against the strains tested” value is on record as “did not reveal significant antibiotic activity”.

As to `CC[C@@H](C)[C@H]1NC(=O)[C@H](C(C)C)NC(=O)[C@@H](C)NC(=O)[C@H](C(C)C)NC(=O)[C@@H](CC(C)C)NC(=O)[C@@H](Cc2ccccc2)NC(=O)[C@H]([C@@H](C)CC)NC(=O)[C@H](CCCCN)NC1=O` [compound 11, surugamide G] (cyclo(I[dF][dL]V[dA]V[dI]K)), the IC50 (on cathepsin B; in [2]; in the assay with Bacillus subtilis 168; in assay [3]; in the assay with Saccharomyces cerevisiae; in the assay on Saccharomyces pombe) was over 100 µM throughout. Besides, the IC50 (with E. coli K12; in assay [4]) was over 100 µM each time.

Turning to `CCCC(=O)NCCCC[C@@H]1NC(=O)C(C(C)CC)NC(=O)C(C(C)CC)NC(=O)[C@@H](C)NC(=O)C(C(C)CC)NC(=O)[C@@H](CC(C)C)NC(=O)[C@@H](Cc2ccccc2)NC(=O)[C@H]([C@@H](C)CC)NC1=O` (stereo partly drawn) [compound 15, acyl-surugamide A] (cyclo(I[dF][dL][ξI][dA][ξI][ξI]K(Butyryl))), the IC50 on cathepsin B is 43.3 µM; in assay [2], 27.4 µM; with Bacillus subtilis 168, 21.7 µM; in assay [3] it was over 100 µM; in the assay with Saccharomyces cerevisiae, 3.5 µM; with Saccharomyces pombe, 32.5 µM. The IC50 (with E. coli K12; in assay [4]) was over 100 µM each time.

For the compound `CC[C@@H](C)[C@H]1NC(=O)[C@H](C(C)C)NC(=O)[C@@H](C)NC(=O)[C@H](C(C)C)NC(=O)[C@@H](CC(C)C)NC(=O)[C@@H](Cc2ccccc2)NC(=O)[C@H](C(C)C)NC(=O)[C@H](CCCCN)NC1=O` [compound 12, surugamide H] (cyclo(KV[dF][dL]V[dA]V[dI])), the IC50 on cathepsin B came to 12.4 µM.

In the case of albucyclone A [compound 16], the IC50 at cathepsin B is over 100 µM.

For the compound albucyclone F [compound 21], the IC50 (at cathepsin B; in assay [2]; in the assay with Bacillus subtilis 168; in assay [3]; in the assay with Saccharomyces cerevisiae; in the assay on Saccharomyces pombe) was over 100 µM throughout. Moreover, the IC50 (in the assay with E. coli K12; in [4]) was over 100 µM in each case.

Turning to `COc1cc([C@@H]2c3cc4c(cc3[C@@H](O[C@@H]3O[C@@H]5CO[C@@H](C)O[C@H]5[C@H](O)[C@H]3O)[C@H]3COC(=O)[C@H]23)OCO4)cc(OC)c1O` [etoposide], in assay [1], the “upregulation of surC” value is ~ 10 fold; the “elicitor concentration yielding optimal upregulation of sur” value was ~ 23 μM; the “induction of surA and surC” value was 3 fold. In the assay with S. albus (Streptomyces albus, read-out: half-maximal inhibitory concentration (IC50) on S. albus), the IC50 amounted to 10 µg/mL (≈ 17 µM). For the same compound, the “down-regulation of surR expression” value in the assay with surR was 2–2.5 fold. Moreover, in [5], the “increase in the production of surugamide I” value is over 35 fold, the “upregulation of acyl-surugamide A” value was over 40 fold and the “upregulation of albucyclone A” value was over 50 fold.

For surugamide J [compound 14], the IC50 (on cathepsin B; in [2]; in the assay with Bacillus subtilis 168; in assay [3]; in the assay with Saccharomyces cerevisiae; in the assay with Saccharomyces pombe) was over 100 µM throughout. In addition, the IC50 (in the assay with E. coli K12; in assay [4]) was over 100 µM in each case.

Consider ivermectin, for which, in assay [1], the “upregulation of surC” value amounted to 4.5 fold; the “elicitor concentration yielding optimal upregulation of sur” value is given as ~ 30 μM; the “induction of surA and surC” value turned out to be 3 fold. Moreover, the “inhibition of S. albus growth” value in the assay on S. albus (at the concentrations employed) is listed as “did not inhibit S. albus growth”. Besides, the “down-regulation of surR expression” value with surR is recorded as 2–2.5 fold. Also, the “induction of recA and lexA” value with recA and lexA was “no changes”. In addition, in [5], the “increase in the production of surugamide I” value was over 35 fold, the “upregulation of acyl-surugamide A” value is over 40 fold and the “upregulation of albucyclone A” value is over 50 fold.
